According to article PMC4327868 (Chemical research in toxicology, 2013):

Assays:
Assay type in all cases: cell-based
PC6-3 cells [1] = test: Extracellular dopamine metabolites; conditions: 300 μM
Outline: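 NGF-differentiated PC6-3 cells were given test compound (0, 10, 25, 50, 100 or 300 μM; 0.6% DMSO) in HEPES-buffered saline, pH 7.4. Extracellular aliquots taken at 0, 1 and 4 h went into 5% perchloric acid and were centrifuged. DOPAL, DOPAC and DOPET were run on isocratic C18 HPLC (0.1% TFA, 6% ACN), read at 202/280 nm, and quantified against standard curves. Mean ± SD, n = 3.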

PC6-3 cells [2] = test: DA-supplemented dopamine metabolism; conditions: 10 μM dieldrin, cells spiked with 100 μM DA 15 min prior, 4 h, vs control
Outline: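 PC6-3 cells seeded at 6 × 10^4 cells/well, NGF-differentiated (50 ng/mL, 4 days), and given 100 μM DA 15 min before 4 h exposure to test compound (10, 30, 100 or 300 μM) in HEPES-buffered saline. Extracellular DOPAL was measured by capillary C18 HPLC with photodiode-array detection and quantified against a standard curve. Reported as % control; mean ± SEM, n = 3 or 4.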

PC6-3 cells [3] = test: Cytotoxicity by lactate dehydrogenase; conditions: 4 h, even at high concentrations (900 μM)

## ClC1=C(Cl)C2(Cl)C3CC4OC4CC3C1(Cl)C2(Cl)Cl (stereo not drawn) [desmethylene dieldrin, 1,8,9,10,11,11-Hexachloro-4,5-epoxy-2,3-7,6-endotricyclo[6.2.1.0^2,7]undec-9-ene]
PC6-3 cells [1]
  increase of extracellular DOPAL concentration: 10 fold

## ClC1=C(Cl)[C@]2(Cl)[C@@H]3[C@@H]4C[C@@H]([C@H]5O[C@@H]45)[C@@H]3[C@@]1(Cl)C2(Cl)Cl [dieldrin]
PC6-3 cells [2]
  increase in extracellular DOPAL levels: ~200%

## ClC1=C(Cl)C2(Cl)C3C4CC(C5OC45)C3C1(Cl)C2(Cl)Cl (stereo not drawn) [endrin]
PC6-3 cells [3]
  cytotoxicity (LDH release): no cytotoxicity
